Reference: ChEMBL document CHEMBL4765324, “Synthesis and biological evaluation of novel quinoline-piperidine scaffolds as antiplasmodium agents” (Eur J Med Chem, 2020)

Columns and labels:
Plasmodium falciparum = assay: Resistance index, ratio of IC50 for antiplasmodial activity against chloroquine-resistant Plasmodium falciparum K1 to IC50 for antiplasmodial activity against chloroquine-sensitive Plasmodium falciparum NF54; type: functional
In short: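 Asexual blood-stage P. falciparum K1 and NF54 kept in continuous culture (modified Trager–Jensen). Growth read by parasite lactate dehydrogenase assay (modified Makler). Ten 2-fold dilutions in complete medium, from 10 μg/ml to 20 ng/ml (or 1 μg/ml to 2 ng/ml). Chloroquine as reference. Triplicate on one occasion. IC50s from non-linear dose-response fit. RI = IC50 K1/IC50 NF54.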

[1] = Selectivity index, ratio of IC50 for CHO cells to IC50 for antiplasmodial activity against chloroquine-sensitive Plasmodium falciparum NF54; type: toxicity; conditions: hamster, CHO cells (cytotoxicity) versus Plasmodium falciparum NF54; read-out: Ratio IC50
In short: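 CHO cytotoxicity measured by MTT colorimetric assay, using the antiplasmodial stock solutions. Six 10-fold dilutions in complete medium, 100 to 0.001 μg/ml, with emetine as reference. Triplicate on one occasion. IC50 from non-linear dose-response fit. NF54 IC50 came from the parasite lactate dehydrogenase assay. SI = IC50 CHO/IC50 NF54.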

| Compound | Ratio IC50 (Plasmodium falciparum) | selectivity ratio [1] |
| --- | --- | --- |
| Oc1cccc2ccc(CNCC3CC4(c5ccccc5)CCN3C4)nc12 (mixture of isomers) | 6.4 |  |
| C=CCN1C[C@@H](OCc2ccccc2)[C@@H](CNCc2ccnc3ccccc23)C(C)(C)C1 (relative stereo) | 1.5 |  |
| c1ccc(C23CCN(C2)C(CNc2ccnc4ccccc24)C3)cc1 (mixture of isomers) | 1.5 |  |
| C=CCN1C[C@@H](OCc2ccccc2)[C@@H](CNCc2ccc3ccccc3n2)C(C)(C)C1 (relative stereo) | 1.8 |  |
| C=CCN1CCC(CNc2ccnc3cc(Cl)ccc23)C(C)(C)C1 (stereo not given) | 1.7 |  |
| Clc1ccc2c(NCC3CC4(c5ccccc5)CCN3C4)ccnc2c1 (mixture of isomers) | 1.6 |  |
| C=CCN1C[C@@H](OCc2ccccc2)[C@@H](CNCc2cc3ccccc3nc2Cl)C(C)(C)C1 (relative stereo) | 1.5 |  |
| C=CCN1C[C@@H](OCc2ccccc2)[C@@H](CNc2ccnc3cc(Cl)ccc23)C(C)(C)C1 (relative stereo) | 2.2 | 10100 |
| C=CCN1CCC(CNc2ccnc3ccccc23)C(C)(C)C1 (stereo not given) | 0.3 |  |
